Screening results (PubChem)
Hits are enriched below; roughly 2.9% of the tested compounds scored in any of these assays.
CHO-K1 Ca antag – counter-screen for M1 antagonists: effect in parental CHO-K1 cells; ATP-induced calcium, Fluo-8 fluorescence; inhibition, % at 3 µM; 360,000 tested, 0.6% active; AID 602250;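 active = inhibition above a per-plate cutoff, the plate's mean sample inhibition plus 3 SD, cut at about 24% in these data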;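 note: 0% = DMSO plus EC80 ATP and 100% = DMSO alone without ATP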
CHO parental Ca – counter-screen: ATP calcium response change in parental CHO cells; parental CHO-K1, ATP-induced calcium, Fluo-8 fluorescence; inhibition, % at 5.6 µM; 330,000 tested, 0.63% active; AID 463079;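 active = inhibition above that plate's mean sample inhibition plus 3 SD, cut at about 26% in these data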;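 note: 0% = ATP-challenged DMSO wells and 100% = DMSO wells without ATP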
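Test system: untransfected parental CHO cell line. Compound: one dose, 5.6 µM nominal. Detection: intracellular calcium via Fluo-8 no-wash fluorescent dye. Measure: % inhibition. Benchmarks: ATP-challenged DMSO wells low, unchallenged DMSO wells high.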
M1 PAM parental – counter-screen for M1 PAMs: effect in parental CHO-K1 cells | ATP EC20, Fluo-8 calcium fluorescence; 0% at ATP EC20, 100% at ATP max | activation, % at 3 µM | 360,000 tested, 0.02% active | AID 602247;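 active = activation above the run cutoff, the mean activation of all test compounds plus 3 SD, cut at about 40% in these data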;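 note: peak over basal fluorescence ratio in a 140 s read after ATP addition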
OX1R antag-1 – blocks the human orexin 1 receptor; O43613; CHO/OX1R cells, Fluo-8 calcium fluorescence, orexin A; inhibition, % at 5 µM; 330,000 tested, 0.43% active; AID 434989;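 active = inhibition above its plate's threshold, mean inhibition of all tested compounds on the plate plus 3 SD, cut at about 37% in these data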;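 note: 0% = orexin A challenge wells and 100% = SB-334867-A antagonist wells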
Target sequence (O43613 whole entry, looked up): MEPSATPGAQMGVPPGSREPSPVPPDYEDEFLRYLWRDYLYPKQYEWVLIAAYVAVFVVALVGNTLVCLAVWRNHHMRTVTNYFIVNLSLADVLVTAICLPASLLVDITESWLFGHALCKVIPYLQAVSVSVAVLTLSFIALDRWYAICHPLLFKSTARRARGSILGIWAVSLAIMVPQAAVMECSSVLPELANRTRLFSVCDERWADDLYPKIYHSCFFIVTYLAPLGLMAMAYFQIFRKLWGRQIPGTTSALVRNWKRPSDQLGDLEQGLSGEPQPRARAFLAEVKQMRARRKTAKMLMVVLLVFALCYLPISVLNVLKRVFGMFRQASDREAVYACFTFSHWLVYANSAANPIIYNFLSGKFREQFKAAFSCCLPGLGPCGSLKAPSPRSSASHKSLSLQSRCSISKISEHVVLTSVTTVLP
CHO-K1 Ca ag – M1 agonist counterscreen hit in parental CHO-K1 cells; Fluo-8 calcium fluorescence; scaled to maximal ATP response, vehicle zero; activation, % at 3 µM; 360,000 tested, 0.48% active; AID 602248; in the data active = activation above about 15%;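 note: untransfected CHO-K1 host cells lacking M1 receptor as counterscreen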
OX1R antag-2 – antagonists of human orexin 1 receptor (OX1R). inhibition, % at 6.6 µM. 330,000 tested, 1.8% active. OX1R-expressing cells, FRET antagonist read-out. AID 485270; in the data active = inhibition mostly above about 38%, no sharp cut-off; inactive = mostly below about 40%;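 note: 0% = agonist challenge alone and 100% = reference antagonist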
Active calls of the source: *; · = no result shown.

SMILES | CHO-K1 Ca antag | CHO parental Ca | M1 PAM parental | OX1R antag-1 | CHO-K1 Ca ag | OX1R antag-2
CCc1nc2ccccc2c(=O)n1/N=C/c1ccc(OC)cc1 | -17 | -11 | 17 | -30 | 4 | 3
CCOC(=O)c1c(O)c2ccccc2n(CC)c1=O | -19 | -10 | 21 | -5 | 0 | 15
O=C1c2ccccc2CC1Sc1nnc(-c2ccncc2)o1 (stereo unspecified) | 24* | -7 | -7 | -8 | 0 | 18
Cc1c(C(=O)Nc2ccc(S(=O)(=O)N(C)C3CCN(C)CC3)cc2)oc2ccccc12 | -16 | -17 | 5 | -7 | 2 | 5
CC1(c2ccc(OC(F)F)cc2)NC(=O)N(CC(=O)c2ccc3c(c2)OCO3)C1=O (stereo unspecified) | 0 | 10 | -16 | -14 | 36* | 9
Cc1cccn2c(=O)c3cc(C(=O)NC4CCCCC4)c(=N)n(CCN4CCOCC4)c3nc12 | -9 | -2 | 11 | -14 | 1 | 63*
CCOC(=O)c1c(C)[nH]c(C)c1C(=O)COc1ncnc2cc([N+](=O)[O-])ccc12 | 1 | -20 | -21 | -40 | 2 | 75*
COc1cccc(C(NC(C)=O)c2nc(-c3ccc4ccccc4c3)cs2)c1 (stereo unspecified) | -5 | · | 14 | · | 1 | ·
Cc1cccc(NC(=O)c2nc[nH]c2C(=O)N2CCN(c3ccccc3)CC2)c1 | 11 | -17 | -2 | -5 | 0 | 3
O=C(Nc1ccc2nc(-c3ccco3)c(-c3ccco3)nc2c1)NC1CC1 | -7 | · | 10 | · | 0 | ·
COc1ccc(CN(C(=O)c2snc(C(N)=O)c2N)C(C(=O)NC2CCCC2)c2cc(OC)ccc2OC)cc1 (stereo unspecified) | -19 | -14 | 18 | -16 | 1 | 27
Oc1ccc(C=NN=C2c3ccccc3-c3ccccc32)c(O)c1 | -21 | · | 26 | · | 0 | ·
COc1cc2sc3cc(NCCCN4CCOCC4)ccc3c(=O)c2cc1OC | -1 | -15 | 5 | -2 | 0 | 63*
O=C(Cc1coc2ccc3ccccc3c12)NC1CCCc2ccccc21 (stereo unspecified) | -8 | -36 | 18 | -2 | 1 | 66*
COc1cc(CNCCc2ccccc2F)ccc1OCC(=O)N1CCCCC1 | -1 | -15 | 24 | -34 | 6 | 2
COc1ccc2nc3ccccc3nc2c1NC(=O)c1ccccc1Cl | -1 | -27 | 6 | -43 | 3 | 51*
O=C(Nc1ccccc1)Nc1ccc(Cl)c([N+](=O)[O-])c1 | 19 | 10 | 2 | 5 | 17* | 33
COc1ccc(C)cc1NC(=O)c1cc2ccccc2o1 | -4 | -10 | 13 | -29 | 0 | 34
Cc1cc(C)nc(/N=C2\NC(=O)CC(C(=O)O)N2c2ccc(C)c(C)c2)n1 (stereo unspecified) | -5 | -1 | 14 | -2 | 0 | 15
O=C(Nc1cccc(-c2csc(-c3ccccc3)n2)c1)c1cccs1 | -3 | -6 | 10 | 0 | 1 | 67*
O=C(c1cc2ccc([N+](=O)[O-])cc2oc1=O)N1CCOCC1 | -5 | -7 | 9 | -1 | 0 | 57*
COc1ccc(NC2=C(Cl)C(=O)N(CCc3ccccc3)C2=O)cc1 | 0 | -12 | -6 | 1 | 0 | 21
CCc1nonc1NC(=O)c1oc2ccc(F)cc2c1C | -9 | 20 | -11 | 1 | 1 | 20
COc1cc([N+](=O)[O-])cc(/C=C2/SC(=S)N(Cc3ccccc3)C2=O)c1O | 40* | 49* | -6 | 68* | 37* | 11
CCc1cccc2c(C(=O)COC(=O)/C=C/c3ccccc3OC)c[nH]c12 | 7 | -14 | -5 | -5 | 0 | 63*
SMILES | CHO-K1 Ca antag | CHO parental Ca | M1 PAM parental | OX1R antag-1 | CHO-K1 Ca ag | OX1R antag-2
CC(C)(C)NC(=O)CSc1nc2ccc(NC(=O)CSc3nnnn3Cc3ccccc3)cc2s1 | 16 | 37* | 12 | 42 | 6 | 66
CCOC(=O)c1c(C)oc2c1c(CN1CCN(C(=O)OCC)CC1)c(O)c1ccccc12 | 0 | -15 | 6 | 1 | 2 | 70*
CC(=O)C1=CCC(c2ccc(Cl)cc2)N(S(=O)(=O)c2ccc(C)cc2)C1 (stereo unspecified) | 14 | · | 12 | · | 4 | ·
O=C1CN(C(=O)COC(=O)c2ccc([N+](=O)[O-])s2)c2ccccc2N1 | -8 | -11 | 10 | -13 | 2 | 45*
CCCCN(C(=O)c1ccc([N+](=O)[O-])o1)c1c(N)n(CCCC)c(=O)[nH]c1=O | -4 | -22 | 0 | -22 | 0 | 62*
Nc1nc(N)nc(-c2cccc(Cl)c2Cl)n1 | 5 | -9 | -16 | 9 | 0 | 15
O=C(/C=C/c1cccc(C(F)(F)F)c1)Nc1cccc(C(F)(F)F)c1 | 11 | -5 | -6 | 31 | 4 | 36*
Cn1ncc(Br)c1C(=O)N/N=C/c1cccc(OC2CSC2)c1 | -4 | -13 | 12 | -18 | 2 | 25
Cc1ccccc1C(=O)N1CCC[C@H]1C(=O)N1CCC[C@H]1C(=O)NCc1ccccn1 | -9 | · | 2 | · | 0 | ·
COc1cc(OC)cc(N(C(=O)CNC(=O)c2ccco2)C(C(=O)NCC2CCCO2)c2ccccc2)c1 (stereo unspecified) | -2 | -18 | -1 | -22 | 6 | 22
O=C(O)c1ccc(CSc2nc3ccc(NC(=O)c4ccccc4C(=O)O)cc3s2)cc1 | -2 | -17 | 1 | -12 | 1 | 20
O=C(NCC(c1ccco1)N1CCCCC1)c1ccc([N+](=O)[O-])s1 (stereo unspecified) | -3 | -22 | 6 | -36 | 1 | 56*
O=C(C[C@@H]1C/C=C\C[C@@H](NC(=O)OCC2c3ccccc3-c3ccccc32)C(=O)OCCNC1=O)N[C@@H](CO)Cc1ccccc1 | -4 | -13 | 10 | 18 | 0 | 18
N#C/C(=N\Nc1ccc(Cl)cc1)C(=O)c1ccccc1 | 31* | 32 | -3 | 25 | 7 | 60*
CC1=NN(c2ccccc2)C(=O)/C1=C/c1c(O)n(-c2ccc(F)c(Cl)c2)[nH]c1=O | · | -4 | · | 5 | · | 74*
COc1cccc(C(=O)N(Cc2nc(-c3ccc(C)cc3)no2)C(C)C)c1 | -18 | -29 | 7 | 12 | 0 | 27
Cc1cccc(OCC(=O)Nc2ccc3oc(=O)ccc3c2)c1 | 3 | 10 | -10 | 8 | 19* | 22
c1ccc(Nc2ncnc3sccc23)cc1 | -20 | 6 | 25 | -7 | 3 | 13
O=C(Nc1nc2ccccc2s1)c1ccc(Cl)s1 | 0 | -12 | -1 | -8 | 0 | 43*
O=C(Nc1cccc(S(=O)(=O)N2CCCCC2)c1)C1=NN(c2ccccc2)C(=O)CC1 | -13 | -10 | 10 | -16 | 2 | 0
COc1cc(/C=N/NC(=O)C(=O)/C=C2\NC3(CCCC3)Cc3ccccc32)ccc1O | 7 | -19 | 14 | 2 | 13 | 61*
O=S(=O)(c1ccc(NC(=S)NC2CCCC2)cc1)N1CCCC1 | 25* | 2 | -10 | -5 | 4 | 11
CCCC1C2C(=O)N(c3cccc(C)c3)C(=O)C2ON1c1ccccc1 (stereo unspecified) | 0 | -26 | 7 | -36 | 17* | 13
COc1ccc(N=Nc2c(C)[nH][nH]c2=O)cc1 | 1 | -7 | 28 | -12 | 0 | 57*
